Measured values reported in ChEMBL document CHEMBL4152188, “Design, synthesis and biological evaluation of C(4) substituted monobactams as antibacterial agents against multidrug-resistant Gram-negative bacteria” (Eur J Med Chem, 2018).
≈ marks a conversion by molar mass, not a printed value.

Experiments:
Format in all cases: functional
Escherichia coli [1] = test: Selectivity index, ratio of MIC for against extended-spectrum beta-lactamase producing Escherichia coli isolate 106342 to MIC for extended-spectrum beta-lactamase producing Escherichia coli isolate 106342 in presence of BPL
Klebsiella pneumoniae [2] = test: Antibacterial activity against KPC-2 producing Klebsiella pneumoniae isolate 209735 after 18 hrs by CLSI broth microdilution method; conditions: isolate 209735, 18 h
Pseudomonas aeruginosa [3] = test: Antibacterial activity against IMP-4 producing Pseudomonas aeruginosa isolate 209321 after 18 hrs in presence of BPL by CLSI broth microdilution method; conditions: isolate 209321, 18 h
Procedure, shortened: (§1)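 CLSI broth microdilution against clinical isolates (ESBL E. coli, KPC-2 MDR K. pneumoniae, IMP-4 MDR P. aeruginosa; five per species). Iron limitation: Mueller-Hinton broth supplemented with 16 mg/liter 2,2'-bipyridyl to complex iron and induce iron uptake systems. Read-out: MIC.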

Klebsiella pneumoniae [4] = test: Antibacterial activity against KPC-2 producing Klebsiella pneumoniae isolate 209632 after 18 hrs in presence of BPL by CLSI broth microdilution method; conditions: isolate 209632, 18 h; procedure, shortened: as §1
Pseudomonas aeruginosa [5] = test: Antibacterial activity against IMP-4 producing Pseudomonas aeruginosa isolate 207272 after 18 hrs in presence of BPL by CLSI broth microdilution method; conditions: isolate 207272, 18 h; procedure, shortened: as §1
Pseudomonas aeruginosa [6] = test: Selectivity index, ratio of MIC for against IMP-4 producing Pseudomonas aeruginosa isolate 209321 to MIC for against IMP-4 producing Pseudomonas aeruginosa isolate 209321 in presence of BPL
Pseudomonas aeruginosa [7] = test: Antibacterial activity against IMP-4 producing Pseudomonas aeruginosa isolate 207272 after 18 hrs by CLSI broth microdilution method; conditions: isolate 207272, 18 h
Pseudomonas aeruginosa [8] = test: Antibacterial activity against IMP-4 producing Pseudomonas aeruginosa isolate 208247 after 18 hrs by CLSI broth microdilution method; conditions: isolate 208247, 18 h
Escherichia coli [9] = test: Selectivity index, ratio of MIC for against extended-spectrum beta-lactamase producing Escherichia coli isolate 209285 to MIC for extended-spectrum beta-lactamase producing Escherichia coli isolate 209285 in presence of BPL
Klebsiella pneumoniae [10] = test: Antibacterial activity against KPC-2 producing Klebsiella pneumoniae isolate 209735 after 18 hrs in presence of BPL by CLSI broth microdilution method; conditions: isolate 209735, 18 h; procedure, shortened: as §1
Escherichia coli [11] = test: Antibacterial activity against Escherichia coli isolate 210737 after 18 hrs in presence of BPL by CLSI broth microdilution method; conditions: isolate 210737, 18 h; procedure, shortened: as §1
Klebsiella pneumoniae [12] = test: Antibacterial activity against KPC-2 producing Klebsiella pneumoniae isolate 212423 after 18 hrs in presence of BPL by CLSI broth microdilution method; conditions: isolate 212423, 18 h; procedure, shortened: as §1
Escherichia coli [13] = test: Antibacterial activity against extended-spectrum beta-lactamase producing Escherichia coli isolate 208687 after 18 hrs by CLSI broth microdilution method; conditions: isolate 208687, 18 h
Klebsiella pneumoniae [14] = test: Selectivity index, ratio of MIC for against KPC-2 producing Klebsiella pneumoniae isolate 209735 to MIC for against KPC-2 producing Klebsiella pneumoniae isolate 209735 in presence of BPL
Klebsiella pneumoniae [15] = test: Selectivity index, ratio of MIC for against KPC-2 producing Klebsiella pneumoniae isolate 209632 to MIC for against KPC-2 producing Klebsiella pneumoniae isolate 209632 in presence of BPL
Escherichia coli [16] = test: Selectivity index, ratio of MIC for against Escherichia coli isolate 210737 to MIC for Escherichia coli isolate 210737 in presence of BPL
Pseudomonas aeruginosa [17] = test: Antibacterial activity against IMP-4 producing Pseudomonas aeruginosa isolate 209321 after 18 hrs by CLSI broth microdilution method; conditions: isolate 209321, 18 h
Klebsiella pneumoniae [18] = test: Antibacterial activity against KPC-2 producing Klebsiella pneumoniae isolate 212423 after 18 hrs by CLSI broth microdilution method; conditions: isolate 212423, 18 h
Klebsiella pneumoniae [19] = test: Antibacterial activity against KPC-2 producing Klebsiella pneumoniae isolate 209632 after 18 hrs by CLSI broth microdilution method; conditions: isolate 209632, 18 h
Escherichia coli [20] = test: Antibacterial activity against extended-spectrum beta-lactamase producing Escherichia coli isolate 212648 after 18 hrs in presence of BPL by CLSI broth microdilution method; conditions: isolate 212648, 18 h; procedure, shortened: as §1
Klebsiella pneumoniae [21] = test: Antibacterial activity against KPC-2 producing Klebsiella pneumoniae isolate 212232 after 18 hrs by CLSI broth microdilution method; conditions: isolate 212232, 18 h
Escherichia coli [22] = test: Antibacterial activity against extended-spectrum beta-lactamase producing Escherichia coli isolate 106342 after 18 hrs by CLSI broth microdilution method; conditions: isolate 106342, 18 h
Escherichia coli [23] = test: Selectivity index, ratio of MIC for against extended-spectrum beta-lactamase producing Escherichia coli isolate 212648 to MIC for extended-spectrum beta-lactamase producing Escherichia coli isolate 212648 in presence of BPL
Pseudomonas aeruginosa [24] = test: Antibacterial activity against IMP-4 producing Pseudomonas aeruginosa isolate 212886 after 18 hrs by CLSI broth microdilution method; conditions: isolate 212886, 18 h
Pseudomonas aeruginosa [25] = test: Antibacterial activity against IMP-4 producing Pseudomonas aeruginosa isolate 212886 after 18 hrs in presence of BPL by CLSI broth microdilution method; conditions: isolate 212886, 18 h; procedure, shortened: as §1
Pseudomonas aeruginosa [26] = test: Antibacterial activity against IMP-4 producing Pseudomonas aeruginosa isolate 209471 after 18 hrs in presence of BPL by CLSI broth microdilution method; conditions: isolate 209471, 18 h; procedure, shortened: as §1
Pseudomonas aeruginosa [27] = test: Antibacterial activity against IMP-4 producing Pseudomonas aeruginosa isolate 208247 after 18 hrs in presence of BPL by CLSI broth microdilution method; conditions: isolate 208247, 18 h; procedure, shortened: as §1
Klebsiella pneumoniae [28] = test: Antibacterial activity against KPC-2 producing Klebsiella pneumoniae isolate 212232 after 18 hrs in presence of BPL by CLSI broth microdilution method; conditions: isolate 212232, 18 h; procedure, shortened: as §1
Klebsiella pneumoniae [29] = test: Selectivity index, ratio of MIC for against KPC-2 producing Klebsiella pneumoniae isolate 212423 to MIC for against KPC-2 producing Klebsiella pneumoniae isolate 212423 in presence of BPL
Escherichia coli [30] = test: Selectivity index, ratio of MIC for against extended-spectrum beta-lactamase producing Escherichia coli isolate 208687 to MIC for extended-spectrum beta-lactamase producing Escherichia coli isolate 208687 in presence of BPL
Escherichia coli [31] = test: Antibacterial activity against extended-spectrum beta-lactamase producing Escherichia coli isolate 209285 after 18 hrs by CLSI broth microdilution method; conditions: isolate 209285, 18 h
Escherichia coli [32] = test: Antibacterial activity against extended-spectrum beta-lactamase producing Escherichia coli isolate 212648 after 18 hrs by CLSI broth microdilution method; conditions: isolate 212648, 18 h
Klebsiella pneumoniae [33] = test: Selectivity index, ratio of MIC for against KPC-2 producing Klebsiella pneumoniae isolate 212229 to MIC for against KPC-2 producing Klebsiella pneumoniae isolate 212229 in presence of BPL
Escherichia coli [34] = test: Antibacterial activity against Escherichia coli isolate 210737 after 18 hrs by CLSI broth microdilution method; conditions: isolate 210737, 18 h
Klebsiella pneumoniae [35] = test: Antibacterial activity against KPC-2 producing Klebsiella pneumoniae isolate 212229 after 18 hrs by CLSI broth microdilution method; conditions: isolate 212229, 18 h
Klebsiella pneumoniae [36] = test: Selectivity index, ratio of MIC for against KPC-2 producing Klebsiella pneumoniae isolate 212232 to MIC for against KPC-2 producing Klebsiella pneumoniae isolate 212232 in presence of BPL
Escherichia coli [37] = test: Antibacterial activity against extended-spectrum beta-lactamase producing Escherichia coli isolate 209285 after 18 hrs in presence of BPL by CLSI broth microdilution method; conditions: isolate 209285, 18 h; procedure, shortened: as §1
Escherichia coli [38] = test: Antibacterial activity against extended-spectrum beta-lactamase producing Escherichia coli isolate 208687 after 18 hrs in presence of BPL by CLSI broth microdilution method; conditions: isolate 208687, 18 h; procedure, shortened: as §1
Escherichia coli [39] = test: Antibacterial activity against extended-spectrum beta-lactamase producing Escherichia coli isolate 106342 after 18 hrs in presence of BPL by CLSI broth microdilution method; conditions: isolate 106342, 18 h; procedure, shortened: as §1
Klebsiella pneumoniae [40] = test: Antibacterial activity against KPC-2 producing Klebsiella pneumoniae isolate 212229 after 18 hrs in presence of BPL by CLSI broth microdilution method; conditions: isolate 212229, 18 h; procedure, shortened: as §1
Pseudomonas aeruginosa [41] = test: Antibacterial activity against IMP-4 producing Pseudomonas aeruginosa isolate 209471 after 18 hrs by CLSI broth microdilution method; conditions: isolate 209471, 18 h

What does the source list for CC(C)C(O/N=C(\C(=O)NC1C(=O)N(S(=O)(=O)O)C12CCCCC2)c1csc(N)n1)c1cc(=O)c(O)cn1O (stereo unspecified)?
Selectivity Index (Escherichia coli [1]): 2; MIC (Klebsiella pneumoniae [2]): 16 µg/mL (≈ 27.4 µM); MIC (Pseudomonas aeruginosa [3]): 64 µg/mL; MIC (Klebsiella pneumoniae [4]): 4 µg/mL; MIC (Pseudomonas aeruginosa [5]): > 64 µg/mL; Selectivity Index (Pseudomonas aeruginosa [6]): 1; MIC (Pseudomonas aeruginosa [7]): > 64 µg/mL; MIC (Pseudomonas aeruginosa [8]): > 64 µg/mL; Selectivity Index (Escherichia coli [9]): 8; MIC (Klebsiella pneumoniae [10]): 4 µg/mL; MIC (Escherichia coli [11]): 8 µg/mL; MIC (Klebsiella pneumoniae [12]): 4 µg/mL; MIC (Escherichia coli [13]): 32 µg/mL (≈ 54.7 µM); Selectivity Index (Klebsiella pneumoniae [14]): 4; Selectivity Index (Klebsiella pneumoniae [15]): 2; Selectivity Index (Escherichia coli [16]): 2; MIC (Pseudomonas aeruginosa [17]): 64 µg/mL (≈ 109 µM); MIC (Klebsiella pneumoniae [18]): 8 µg/mL (≈ 13.7 µM); MIC (Klebsiella pneumoniae [19]): 8 µg/mL (≈ 13.7 µM); MIC (Escherichia coli [20]): > 64 µg/mL; MIC (Klebsiella pneumoniae [21]): 16 µg/mL (≈ 27.4 µM); MIC (Escherichia coli [22]): 32 µg/mL (≈ 54.7 µM); Selectivity Index (Escherichia coli [23]): 2 - 8; MIC (Pseudomonas aeruginosa [24]): > 64 µg/mL; MIC (Pseudomonas aeruginosa [25]): > 64 µg/mL; MIC (Pseudomonas aeruginosa [26]): > 64 µg/mL; MIC (Pseudomonas aeruginosa [27]): 64 µg/mL; MIC (Klebsiella pneumoniae [28]): 1 µg/mL; Selectivity Index (Klebsiella pneumoniae [29]): 2; Selectivity Index (Escherichia coli [30]): 8; MIC (Escherichia coli [31]): 64 µg/mL (≈ 109 µM); MIC (Escherichia coli [32]): > 64 µg/mL; Selectivity Index (Klebsiella pneumoniae [33]): 2; MIC (Escherichia coli [34]): 16 µg/mL (≈ 27.4 µM); MIC (Klebsiella pneumoniae [35]): 8 µg/mL (≈ 13.7 µM); Selectivity Index (Klebsiella pneumoniae [36]): 16; MIC (Escherichia coli [37]): 8 µg/mL; MIC (Escherichia coli [38]): 4 µg/mL; MIC (Escherichia coli [39]): 16 µg/mL; MIC (Klebsiella pneumoniae [40]): 4 µg/mL; MIC (Pseudomonas aeruginosa [41]): > 64 µg/mL
